# Screens from PubChem BioAssay.
# UHRF1 binding: UHRF1 methylated DNA binding inhibitors, primary screen, counter-screen for MBD2 inhibitor project, biochemical, TR-FRET, human UHRF1, single concentration; E3 ubiquitin-protein ligase UHRF1 (Homo sapiens), Q96T88; UHRF1 binding to methylated oligo; inhibition, % at 4.4 µM; 0.75% of 370,000 active; AID 687016, 2013; in the data active means inhibition above about 21%;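 further: UHRF1 SRA domain binding a hemimethylated CpG hairpin DNA probe; 0% = median of test compound wells and 100% = reference inhibitor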
# MBD2 DNA inh: inhibitors of MBD2 binding to methylated DNA, primary screen, biochemical, TR-FRET, DNA-binding domain, human; AID 686964, 2013; inhibition, % at 4.4 µM; 0.31% of 370,000 active; MBD2 binding to methylated oligonucleotide; in the data active means inhibition above about 13%
# TDP2 inh: human TDP2 enzyme inhibitors, primary screen, biochemical, epi absorbance, recombinant enzyme | Tyrosyl-DNA phosphodiesterase 2 (Homo sapiens), O95551 | T5PNP hydrolysis, p-nitrophenol absorbance 415 nm | inhibition, % at 12.8 µM | 0.34% of 370,000 active | AID 720702, 2013;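 active means inhibition above the mean of all tested compounds plus 3 SD, set per campaign, cut at about 25% in these data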;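 further: 0% = DMSO with enzyme and 100% = buffer with substrate but no TDP2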
#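 Assay system: Recombinant human TDP2 | Quantity: 120 nM TDP2 per well | Incubation: 2 h at 37 °C | Signal: Epi absorbance | Evaluation: Percent inhibition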
# LEDGF integ inh: blockers of LEDGF/p75-dependent integrase strand transfer – biochemical, TR-FRET, high throughput, primary screen; HIV-1 integrase (with human LEDGF/p75); TR-FRET IN-LEDGF/p75 DNA integration, Eu/Cy5; inhibition, % at 3.7 µM; 0.64% of 370,000 active;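 active means inhibition above the screen-wide mean plus 3 SD, cut at about 13% in these data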;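 further: signal is the Cy5 over europium emission ratio at 671 and 618 nm; 0% = plate median of compound wells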
# PRMT1 inh: PRMT1 methyltransferase inhibitors, primary screen, biochemical, fluorescence polarization; Protein arginine N-methyltransferase 1 (Homo sapiens), Q99873; recombinant PRMT1, activity-based probe fluorescence polarization; inhibition, % at 2.79 µM; 1.3% of 370,000 active; AID 652257, 2013;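 active means inhibition above about 21% made by adding two undisclosed values, limit read from the data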
# SIAE inh: human SIAE inhibitors, primary screen, biochemical, fluorescence polarization, FP-Rh probe, 1536-well HTS | Sialate O-acetylesterase (Homo sapiens), Q9HAT2 | SIAE FP-Rh probe binding | inhibition, % at 9.66 µM | 0.69% of 370,000 active;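 active means inhibition above a cutoff: mean of compounds within the control limits plus 3 SD of those, cut at about 17% in these data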;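 further: 0% = plate median of compound wells and 100% = probe without SIAE protein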
# Target sequence (Q9HAT2 whole entry, looked up): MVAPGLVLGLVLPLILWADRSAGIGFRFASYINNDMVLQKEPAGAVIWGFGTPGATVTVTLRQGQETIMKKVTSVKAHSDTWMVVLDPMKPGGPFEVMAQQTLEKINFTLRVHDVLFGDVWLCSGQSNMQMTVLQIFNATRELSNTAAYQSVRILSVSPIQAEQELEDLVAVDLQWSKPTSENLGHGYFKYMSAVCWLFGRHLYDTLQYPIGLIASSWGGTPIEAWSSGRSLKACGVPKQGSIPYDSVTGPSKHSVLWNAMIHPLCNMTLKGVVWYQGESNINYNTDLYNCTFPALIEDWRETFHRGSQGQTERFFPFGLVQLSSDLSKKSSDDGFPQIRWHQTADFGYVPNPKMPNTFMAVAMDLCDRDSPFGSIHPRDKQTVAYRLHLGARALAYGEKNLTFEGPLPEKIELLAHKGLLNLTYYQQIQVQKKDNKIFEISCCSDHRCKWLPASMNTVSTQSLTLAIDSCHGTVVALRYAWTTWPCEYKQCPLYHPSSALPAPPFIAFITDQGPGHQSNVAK
# SIAE confirm: human SIAE inhibitors, retest, confirmation, biochemical, fluorescence polarization, FP-Rh probe, triplicate. shares compounds with SIAE inh. SIAE FP-Rh activity-based probe. inhibition, % at 9.66 µM. 13% of 2,300 active. AID 1117263, 2014;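 active means mean inhibition of the replicates above the hit cutoff set in the primary screen, cut at about 17% in these data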;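 further: 0% = SIAE with DMSO and probe and 100% = probe without SIAE; inhibitors lower polarization as more probe stays unbound to SIAE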
# * hit, by the source's call; . = no result shown. Hits are enriched below; roughly 3.3% of the tested compounds scored in any of these assays.
SMILES,UHRF1 binding,MBD2 DNA inh,TDP2 inh,LEDGF integ inh,PRMT1 inh,SIAE inh,SIAE confirm
O=C1CCc2ccccc2N1Cc1ccccc1,-2,-2,6,-3,-1,18*,0
CCn1c(CCl)nc2cc(S(=O)(=O)N3CCOCC3)ccc21,1,1,-5,1,-1,18*,7
COc1ccc(CNC(=O)[C@@H]2CC=C[C@@H]3CCN(C4CCCCC4)C(=O)[C@@H]32)cc1,-1,-1,11,1,0,-2,.
Oc1ccc(N=Nc2ccc3c(c2)OCCO3)c2cccnc12,-5,-4,3,3,-4,20*,13
O=C(CCc1ccccc1)Nc1cccc(S(=O)(=O)N2CCOCC2)c1,-1,1,4,-2,2,25*,-10
COc1cccc(NC(=O)N2CCCC2)c1,-2,-1,6,-1,-2,19*,1
COc1cc(C(=O)Nc2scc(-c3ccc(C)cc3)c2C(=O)O)cc(OC)c1OC,0,3,-11,6,-1,41*,35*
O=C(NCC1CCCO1)c1cccc(NC(=O)c2ccccc2)c1 (stereo not drawn),1,0,13,-2,-6,6,.
CCOC(=O)c1c(C)[nH]c(O)c1C=Nc1ccccc1,-3,-6,0,-1,10,22*,3
O=C1C2CC=CCC2C(=O)N1c1ccc(NCCc2ccccc2F)c([N+](=O)[O-])c1 (stereo not drawn),-3,0,4,4,-4,17*,2
O=C(NCc1ccccc1)C1(C(=O)C2CC2)CC(c2ccccc2C(F)(F)F)=NO1 (stereo not drawn),3,-1,0,2,-1,-1,.
COc1ccc(-n2c(Cc3cccn3C)nnc2SCC(=O)N2CCCC2)cc1,9,4,-5,0,1,18*,1
COCCCNC(=O)c1cc(Sc2ccc(F)cc2)nc2ccccc12,-2,-2,3,-3,-1,18*,1
COCCNC(=S)Nc1ccc(Cl)c(Cl)c1,9,0,-1,5,-1,3,.
O=C(CSc1ccc(-c2ccco2)nn1)NCc1ccc(F)cc1,-5,-4,6,0,9,2,.
O=C(Nc1cc(Cl)ccc1N1CCOCC1)c1ccc(Br)o1,-2,-3,-6,0,0,24*,1
OCC1(CCc2ccccc2)CCCN(C/C=C/c2ccccc2)C1 (stereo not drawn),1,-1,2,0,-1,18*,-2
O=S(=O)(Nc1ccc(N=Nc2ccc(O)c3ccccc23)cc1)c1ccccc1,-2,-1,3,2,6,36*,-38
Cc1ccc(S(=O)(=O)/N=C(/NC(=S)Nc2ccccc2)c2ccccc2)cc1,-1,-1,-5,0,-2,4,.
Cc1cc(C(=O)COc2ccccc2C(N)=O)c(C)n1C,-3,2,14,1,-1,4,.
Cc1ccc(C(=O)Cn2nnc(-c3cccs3)n2)cc1,-3,4,12,1,-2,0,.
COC(=O)N1CCCC1c1cccc2[nH]cc(C)c12 (stereo not drawn),-3,-4,4,1,3,3,.
O=C(CCCCC(=O)Sc1ccccc1)Sc1ccccc1,-3,-1,1,9,10,18*,4
CCc1cccc2c(C(C)c3ccccc3O)c[nH]c12 (stereo not drawn),-1,-2,4,0,0,6,.
Nc1ccc(C(=O)N/N=C/c2cn(Cc3ccccc3F)c3ccccc23)cc1,-1,4,-4,-1,2,20*,10
SMILES,UHRF1 binding,MBD2 DNA inh,TDP2 inh,LEDGF integ inh,PRMT1 inh,SIAE inh,SIAE confirm
Cc1cnc(C(=O)Oc2ccc(-c3ccccc3)cc2)cn1,0,-4,0,-8,2,17*,-7
CCCCN1CCS(=O)(=O)N(Cc2cn(Cc3ccccc3Br)nn2)C(C(=O)OC)C1 (stereo not drawn),-1,4,-6,0,-3,2,.
CC(Oc1ccc(Cl)cc1)C(=O)Nc1ccccc1N1CCOCC1 (stereo not drawn),-2,4,-2,0,-1,-2,.
CCCCC(CC)c1nnc(NC(=O)c2cccs2)s1 (stereo not drawn),-1,3,3,-6,5,-2,.
CN1[C@H](Cc2ccccc2)COc2cc(N3CCCC3)ccc2S1(=O)=O,4,7,-7,1,4,1,.
CCC(CC)C(=O)NCCCCc1ccccc1,-1,-5,-2,3,0,20*,-2
Cc1ccc(-c2cc(C(=O)OCC(=O)N(C)C3CCS(=O)(=O)C3)c3ccccc3n2)o1 (stereo not drawn),-2,-1,5,3,16,4,.
CN1CCC(=NNC(=O)CN(c2cccc([N+](=O)[O-])c2)S(=O)(=O)c2ccccc2)CC1,-3,2,-2,5,-6,23*,-1
O=C1c2ccccc2C2=Nc3ccccc3SC(c3cccc(F)c3)C12 (stereo not drawn),-2,-2,1,2,3,18*,-10
CC1CC(C)CN(S(=O)(=O)c2ccc3c(c2)oc(=O)n3CC(=O)NCCCOC(C)C)C1 (stereo not drawn),-1,-6,-8,1,-2,18*,-3
O=C(C1CCCN(S(=O)(=O)c2cccc3ccccc23)C1)N1CCN(Cc2ccccc2)CC1 (stereo not drawn),3,6,-3,-5,-3,0,.
Cc1ccc(C(=O)N2CCN(c3ccc(NC(=O)CSc4ccc(Cl)cc4)cc3)CC2)cc1,3,4,4,-2,3,2,.
CCOC(=O)c1sc(N=NC2=C(O)CCCC2=O)c(C(=O)OCC)c1C,-1,4,3,5,6,22*,0
COC(=O)[C@]12C[C@H](CC(=O)NCc3ccc(OC)c(OC)c3)C(=O)N(Cc3ccc(Cl)cc3Cl)C1=C[C@H](C1CCCC1)O[C@@H]2C,0,3,-3,0,1,6,.
